# Screens deposited in PubChem BioAssay by NMMLSC.
# Only some compounds are listed: those with a hit (about 2.3% of all), similar ones and a draw of the others.
# MEKK2 WT-MEK5 = raises or lowers MEK5 binding to wildtype human MEKK2 PB1 domain; Q9Y2U5; bead flow cytometry, Alexa488-MEK5 binding to MEKK2 WT; actives lie on both sides; binding response (% of control), % at 10 µM; hit rate 1.1% among 290,000; AID 1531; in the data active = binding response below about 67% or above about 130%
# MEKK2mut PB1 HTS = signal of MEK5 binding to mutant human MEKK2 PB1 domain; AID 1530; percent response, % at 10 µM; bead flow cytometry, Alexa488-MEK5 binding to MEKK2 mutant; hit rate 0.35% among 290,000; in the data active = percent response above about 24%, passing the limit was not always enough
# MEKK3 PB1 HTS = MEKK3-MEK5 PB1 interaction, increase or decrease; Q99759; bead-based flow cytometry, Alexa488-MEK5 binding to MEKK3; actives lie on both sides; 0 = blocked by unlabeled MEK5, 100 = vehicle; binding response (% of control), % at 10 µM; hit rate 1.4% among 290,000;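 active = binding response more than 3 SD above or below the average of its plate-row segment, actives on both sides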;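 note: Alexa488 bead fluorescence after subtracting the streptavidin-only scavenger bead signal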
# Target sequence (Q99759 whole entry, looked up): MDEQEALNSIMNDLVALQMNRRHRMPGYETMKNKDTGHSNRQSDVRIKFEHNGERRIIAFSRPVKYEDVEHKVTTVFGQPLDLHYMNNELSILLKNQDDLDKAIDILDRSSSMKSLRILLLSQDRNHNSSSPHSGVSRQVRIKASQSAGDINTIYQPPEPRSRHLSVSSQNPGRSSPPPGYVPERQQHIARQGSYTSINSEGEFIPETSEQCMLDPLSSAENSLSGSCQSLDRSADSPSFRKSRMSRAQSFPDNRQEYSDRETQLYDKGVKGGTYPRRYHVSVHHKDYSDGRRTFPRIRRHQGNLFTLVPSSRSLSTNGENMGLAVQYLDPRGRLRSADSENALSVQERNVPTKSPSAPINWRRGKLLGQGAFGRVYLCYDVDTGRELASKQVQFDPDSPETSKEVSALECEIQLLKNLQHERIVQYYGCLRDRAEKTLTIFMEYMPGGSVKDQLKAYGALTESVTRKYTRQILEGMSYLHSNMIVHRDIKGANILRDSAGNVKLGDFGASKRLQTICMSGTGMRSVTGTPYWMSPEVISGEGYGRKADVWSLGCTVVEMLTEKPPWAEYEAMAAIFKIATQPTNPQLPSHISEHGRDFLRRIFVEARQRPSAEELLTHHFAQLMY
# Arrestin-AP2 inh = human beta-arrestin and AP2 interaction inhibition; FITC-arrestin peptide / GST-AP2 beads, flow cytometry; AP2 beta2 appendage carries R879A mutation; inhibition, % at 10 µM; hit rate 0.31% among 340,000;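 active = inhibition above a set limit, near 3 SD of compounds lacking own fluorescence, cut at about 54% in these data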;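 note: plate controls were DMSO wells for no effect and 5 µM unlabelled arrestin peptide for full effect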
#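 System: GST-AP2 R879A glutathione beads. Medium: PBS with 0.05% Tween 20 and 0.1% BSA. Also added: FITC-arrestin peptide, 50 nM. Incubation: 12 min plus 1 h, RT. Measured by: high-throughput flow cytometry of beads, ex 488, em 535 nm. Evaluation: percent drop in bead-associated FITC signal.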
# * marks the source's active call; other numbers are inactive results; . = no result shown; + = active, no number; [ ] = another dose, or the depositor's remark.
SMILES,MEKK2 WT-MEK5,MEKK2mut PB1 HTS,MEKK3 PB1 HTS,Arrestin-AP2 inh
COc1ccc(NCC(=O)Nc2cccc(S(=O)(=O)N3CCCC3)c2)cc1Cl,.,.,.,-3
CC(=O)Nc1ccc(NC(=O)c2ccc([N+](=O)[O-])cc2Cl)cc1,80,-13,92,22
Clc1ccc2c(N/N=C/c3ccccc3Br)ccnc2c1,85,-2,70*[inhibitor],0
CN1CCN(NC(=S)NC2CCCC2)CC1,95,-8,99,-1
COc1ccc2nc(C)cc(NCc3cccc(C(F)(F)F)c3)c2c1,154*,16,104,-2
CCOc1ccc(NC(=O)CN(C)C(=O)c2sccc2-c2ccccc2)cc1OCC,.,.,.,8
O=C(NC1CCN(Cc2ccccc2)CC1)c1ccccc1OCc1ccccc1,113,8,107,11
CC(=O)c1ccc(NC(=O)C(C)N2CCN(C/C=C/c3ccccc3)CC2)cc1 (stereo not given),120,+,191*,30
O=C(COC(=O)c1ccc(Br)o1)Nc1ccc(N2CCOCC2)cc1,.,.,.,12
Cc1csc(NC(=O)c2c(O)c3c(n(CC(C)C)c2=O)CCCC3)n1,97,-2,99,1
Cc1ccc(C)c(N2CCN(CCCNC(=O)CCC(=O)N3CCOc4ccc(Cl)cc43)CC2)c1,150*,16,107,.
CN(C)CCCN(C(=O)c1ccc(S(=O)(=O)N2CCc3ccccc3C2)cc1)c1nc2c(F)cccc2s1,208*,45*,109,0
Cc1nc2cc(NCc3ccccc3O)ccc2n1Cc1ccccc1,93,-8,106,29
Cc1cc(C(F)(F)F)c(C#N)c(SCC(=O)Nc2nc3ccccc3s2)n1,57*,45,117,38
COc1cc2c(cc1OC)C(O)C(O)(CO)C(C(=O)O)C2c1cc(OC)c(OC)c(OC)c1 (stereo not given),.,.,.,5
CCOc1ccc2cc(C3CC(c4ccco4)=NN3S(=O)(=O)c3ccccc3)c(Cl)nc2c1 (stereo not given),95,-2,97,4
CC(C)(C)c1cc(CCC(=O)N2CCC2)cc(C(C)(C)C)c1O,118,25*,105,36
CCC1CCCCN1CCCNC(=O)c1cc2c(=O)oc3ccc(C)cc3c2s1 (stereo not given),153*,14,102,-2
CN(C)CCN(C(=O)CCc1ccccc1)c1nc2c(F)cc(F)cc2s1,130,3,104,5
C/C(CC(=O)N1CCN(C=O)CC1)=N\NC(=O)c1cccc([N+](=O)[O-])c1,15*,5,108,9
Cc1ccc(S(=O)(=O)N2CCOCC2)cc1C(=O)OCC(=O)NC1CCS(=O)(=O)C1 (stereo not given),100,-2,103,10
O=[N+]([O-])c1ccc(-c2ccc(/C=N/Nc3nc(NCc4ccccc4)nc(N4CCOCC4)n3)o2)cc1,14*,5,99,3
COc1ccc(S(=O)(=O)NCCN2CCOCC2)cc1[N+](=O)[O-],-11*[inhibitor],-32,0.0*[inhibitor],-19
CS(=O)(=O)N1CCC(Oc2cccc(C(=O)NCCCC3CCCC3)c2)CC1,108,3,102,61*
CCOc1ccc(CN2CCN(CC(O)Cn3c4ccccc4c4ccccc43)CC2)cc1 (stereo not given),138*,9,104,2
SMILES,MEKK2 WT-MEK5,MEKK2mut PB1 HTS,MEKK3 PB1 HTS,Arrestin-AP2 inh
Cc1c(C)n(C)c2ccc(C(=O)NCCCN3CCCCC3)cc12,154*,25*,102,-5
O=C(NC1CC2CCCC(C1)N2C(=O)Nc1ccc(Cl)c(C(F)(F)F)c1)C1CC1 (stereo not given),94,-6,96,15
CCC1=C[C@H]2CN(C1)Cc1c([nH]c3ccccc13)[C@@](C(=O)OC)(c1cc3c(cc1OC)N(C)[C@H]1[C@@](O)(C(=O)OC)[C@H](OC(C)=O)[C@]4(CC)C=CCN5CC[C@]31[C@@H]54)C2,183*,32*,111,.
Cc1cc(N)c2cc(NC(=O)/C=C/c3ccccc3Cl)ccc2n1,252*,117*,104,0
CCOc1ccc(C(=O)CC(C(=O)O)N2CCCCC2)cc1 (stereo not given),.,.,.,-11
Cc1ccc(NC(=O)CN(C)C(=O)C(C)N2CCN(Cc3ccccc3C)CC2)cc1 (stereo not given),.,.,.,-11
O=[N+]([O-])c1ccc(S(=O)(=O)NCCc2ccncc2)cc1,117,5,128,39
COc1ncccc1C(=O)N1CCCC(N2CCN(c3cccc(Cl)c3)CC2)C1 (stereo not given),108,7,105,0
CCN(CC)S(=O)(=O)c1cc(C)ccc1SC,99,-1,99,3
Cc1ccc(-n2nc3c(c2NC(=O)c2ccc4c(c2)OCO4)CS(=O)(=O)C3)cc1,0.0*[inhibitor],-18,2.0*[inhibitor],20
COC1=CC(=Cc2c(N)n3nc(CC(=O)N4CCCCC4)sc3nc2=O)C=C(OC)C1=O,70*[inhibitor],-14,82*[inhibitor],15
Cc1c(C)n(C)c2ccc(C(=O)NCCCN3CCCC3)cc12,142*,14,102,-10
CCOC(=O)c1sc(NC(=O)CSc2nnnn2-c2ccc(C)cc2)c(C(=O)OCC)c1C,102,6,102,-9
CCOc1ccccc1CNC(=O)C1CCCN(c2nc3ccccc3o2)C1 (stereo not given),74,-14,68*[inhibitor],.
Cc1ccc(-c2sc(C(=O)NN)c(C)c2C#N)cc1,102,2,98,-1
Cc1cccc2nc(-c3cccnc3)c(NCCC(C)C)n12,-11*,2,95,20
CCOc1ccc2nc(Cl)c(C3CC(c4ccco4)=NN3S(C)(=O)=O)cc2c1 (stereo not given),7.0*,0,90,6
Cc1nnc(SCC(=O)NC23CC4CC(CC(C4)C2)C3)s1,98,-1,101,-13
O=C1NC(=O)C2(CCCCCC2)N1,.,.,.,-4
O=C(CN1C(=O)c2cccnc2Oc2ccc(Cl)cc21)Nc1ccccc1F,10*,10,101,1
Cc1ccccc1C(=O)Nc1ccc(C(=O)N/N=C/c2ccncc2)cc1,73,-27,67,33
c1ccc(Nc2c(-c3ccco3)nc3ccccn23)cc1,98,-1,102,15
CC(=O)NS(=O)(=O)c1ccc(NC(=O)c2ccc(S(=O)(=O)N3CCCC3)cc2)cc1,.,.,.,29
Cn1c(=O)n(C)c2cc3[nH]cnc3cc21,96,3,96,-10
CCCCN1C(=O)C2(NNc3ccccc3O2)c2ccccc21 (stereo not given),54*,20,108,3
CCC1CCCCN1CCCNC(=O)c1ccc2c(c1)c(C)c(C)n2CC (stereo not given),50*,20,101,17
CN1CCN(C(=S)c2cn(CCOc3ccccc3F)c3ccccc23)CC1,-9.0*,4,102,7
